Source: ChEMBL document CHEMBL1147081, “Structure of the deacetylase LpxC bound to the antibiotic CHIR-090: Time-dependent inhibition and specificity in ligand binding” (Proc Natl Acad Sci U S A, 2007)
Changes are numbered by the printed parent chain. In names and notes the source's numbering stands.

Columns and labels:
[1] = substrate: C[C@@H](O)[C@H](NC(=O)c1ccc(C#Cc2ccc(CN3CCOCC3)cc2)cc1)C(=O)NO; experiment: Activity of Rhizobium leguminosarum LpxC S214G mutant
Procedure, shortened: (§1)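 Wild-type and site-directed mutant LpxC (E. coli, R. leguminosarum) expressed and purified, then assayed by a previously described method. Substrate was UDP-3-O-(R-3-hydroxymyristoyl)-N-acetylglucosamine, varied for Michaelis–Menten analysis. KM and kcat came from data sets pooling multiple independent experiments.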

[2] = substrate: C[C@@H](O)[C@H](NC(=O)c1ccc(C#Cc2ccc(CN3CCOCC3)cc2)cc1)C(=O)NO; experiment: Ratio of Kcat to Km of Rhizobium leguminosarum LpxC S214G mutant; procedure, shortened: as §1
[3] = substrate: C[C@@H](O)[C@H](NC(=O)c1ccc(C#Cc2ccc(CN3CCOCC3)cc2)cc1)C(=O)NO; experiment: Activity of Rhizobium leguminosarum LpxC W206Q/S214G mutant; procedure, shortened: as §1
[4] = substrate: C[C@@H](O)[C@H](NC(=O)c1ccc(C#Cc2ccc(CN3CCOCC3)cc2)cc1)C(=O)NO; experiment: Ratio of Kcat to Km of Rhizobium leguminosarum LpxC W206Q/S214G mutant; procedure, shortened: as §1
[5] = substrate: C[C@@H](O)[C@H](NC(=O)c1ccc(C#Cc2ccc(CN3CCOCC3)cc2)cc1)C(=O)NO; experiment: Activity of Escherichia coli LpxC; procedure, shortened: as §1
[6] = substrate: C[C@@H](O)[C@H](NC(=O)c1ccc(C#Cc2ccc(CN3CCOCC3)cc2)cc1)C(=O)NO; experiment: Ratio of Kcat to Km for Escherichia coli LpxC; procedure, shortened: as §1
[7] = substrate: C[C@@H](O)[C@H](NC(=O)c1ccc(C#Cc2ccc(CN3CCOCC3)cc2)cc1)C(=O)NO; experiment: Activity of Escherichia coli LpxC Q202W/G210S mutant; procedure, shortened: as §1
[8] = substrate: C[C@@H](O)[C@H](NC(=O)c1ccc(C#Cc2ccc(CN3CCOCC3)cc2)cc1)C(=O)NO; experiment: Ratio of Kcat to Km of Escherichia coli LpxC Q202W/G210S mutant; procedure, shortened: as §1

B1: UDP-3-O-acyl-N-acetylglucosamine deacetylase (Rhizobium leguminosarum bv. trifolii (strain WSM1325)), C6ARS9 S214G (protein)
chain: MAIGLLGFQTTVSRPVTLSGTGVHSGAEVSITLNPAESDTGVVFQRLHDNGDITELKAVSSQVGNTDLCTVLGFSPAHSVATIEHVMAAVYALGLDNVVIEVQGSEMPIMDGSSLPFVEAIEQVGLVSLGVKRRYIRITKPVRIEHGGSWSEFRPYDGTRFEVEIDFECPLIGRQKWAGDMTPAVFKAELSRARTFGFMRDVERLWASGHALGGSLENSVVISDDNTVINVEGLRYAKDEFVRHKTLDAVGDLSLAGVQFIGCYRSYRGGHKMNANALKALLADSSAYEVVETSTPRQRVAARELIAVSASEFAPWSA
With B1 the Km [1] was 3.9 µM, the kcat [1] was 0.12 s⁻¹ and the kcat/Km [2] was 3.1 10^4/M/s.

B2: UDP-3-O-acyl-N-acetylglucosamine deacetylase (Rhizobium leguminosarum bv. trifolii (strain WSM1325)), C6ARS9 W206Q,S214G (protein)
chain: B1 chain with W206Q
B2 was tested, and the Km [3] was 10 µM, the kcat [3] was 0.14 s⁻¹ and the kcat/Km [4] was 1.4 10^4/M/s.

B3: UDP-3-O-acyl-N-acetylglucosamine deacetylase (Escherichia coli K-12), P0A725 (protein)
chain: MIKQRTLKRIVQATGVGLHTGKKVTLTLRPAPANTGVIYRRTDLNPPVDFPADAKSVRDTMLCTCLVNEHDVRISTVEHLNAALAGLGIDNIVIEVNAPEIPIMDGSAAPFVYLLLDAGIDELNCAKKFVRIKETVRVEDGDKWAEFKPYNGFSLDFTIDFNHPAIDSSNQRYAMNFSADAFMRQISRARTFGFMRDIEYLQSRGLCLGGSFDCAIVVDDYRVLNEDGLRFEDEFVRHKMLDAIGDLFMCGHNIIGAFTAYKSGHALNNKLLQAVLAKQEAWEYVTFQDDAELPLAFKAPSAVLA
B3 was tested, and the Km [5] was 4 µM, the kcat [5] was 4.2 s⁻¹ and the kcat/Km [6] was 1.1 10^6/M/s.

B4: UDP-3-O-acyl-N-acetylglucosamine deacetylase (Escherichia coli K-12), P0A725 Q202W,G210S (protein)
chain: B3 chain with Q202W, G210S
In the case of B4, the Km [7] is reported as 11 µM, the kcat [7] is reported as 1.6 s⁻¹ and the kcat/Km [8] is reported as 1.5 10^6/M/s.
